Measured values from ChEMBL document CHEMBL1123355, “Activity of N-methyl-alpha- and -beta-funaltrexamine at opioid receptors” (1986).

Organism: Cavia porcellus
Test: Beta-Funaltrexamine antagonism of morphine agonism in the presence of compound was determined in Guinea pig ileum at concentration of 20 nM
Format: functional
In short: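 Guinea pig ileum protection assay. The protector was added to the tissue 10 min before 20 nM β-FNA, which was applied for 30 min. The tissue was then washed 30 times with intermittent chasing by 500 nM naloxone. The result is the morphine IC50 in treated tissue divided by the morphine IC50 in control tissue of the same preparation, given with SE and n.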

Question: Which IC50 ratio does the source give for `O=C1CC[C@@]2(O)[C@H]3Cc4ccc(O)c5c4[C@@]2(CCN3CC2CC2)[C@H]1O5` [NALTREXONE] here?
Answer: 2.1
